Data reported in ChEMBL document CHEMBL1122744, “2-Chloroethyl (methylsulfonyl)methanesulfonate and related (methylsulfonyl)methanesulfonates. Antineoplastic activity in vivo” (J Med Chem, 1984).

Key:
[1] = Ratio of median survival times for non-survivors at dose 22 mg/kg in exp7; assay type: functional
[2] = Ratio of median survival times for non-survivors at dose 75 mg/kg in exp2; assay type: functional
Mus musculus [3] = experiment: Mortality by day 5 expressed as number of mice died to the total treated at dose 100 mg/kg in exp8*-Mortality was 3/6 by day 6; 2/6; assay type: ADME, organism-based; design: dose 100 mg/kg; conditions: in vivo
Mus musculus [4] = experiment: Median survival time of the untreated control groups, in which there are no 30-day survivors at dose 200 mg/kg in exp1; assay type: functional
[5] = Ratio of median survival times for non-survivors at dose 33 mg/kg in exp7; assay type: functional
Mus musculus [6] = experiment: Change in weight by day 5, obtained by subtracting treated groups of animals minus control groups of animals at dose 22 mg/kg in exp3.; assay type: functional
How it was run: (§1)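 Mice were inoculated ip with 10^6 P388 leukemia cells on day 0 and weighed 19–22 g that day. Compound was given ip once daily on days 1–5, within about 5 min of preparing the solution or suspension, to groups of six (occasionally five). Thirty inoculated untreated mice served as controls. The value is the average weight change of treated mice minus that of controls on day 5.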

Mus musculus [7] = experiment: Change in weight by day 5, obtained by subtracting treated groups of animals minus control groups of animals at dose 22 mg/kg in exp6; assay type: functional; how it was run: as §1
Mus musculus [8] = experiment: Median survival time of the treated control groups, in which there are no 30-day survivors at dose 22 mg/kg in exp3; assay type: functional
[9] = Ratio of median survival times for non-survivors at dose 15 mg/kg in exp3; assay type: functional
How it was run: (§2)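 Mice were inoculated ip with 10^6 P388 leukemia cells on day 0. Groups of six (occasionally five) were dosed ip qd on days 1–5 with fresh suspensions; 30 mice served as untreated controls. Deaths were recorded daily up to day 60. T/C% compares the median survival of treated non-survivors (<60 days) with the control median. Medians used grouped data when there were no 30-day survivors, otherwise ungrouped data. t = toxic.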

Mus musculus [10] = experiment: Median survival time of the treated control groups, in which there are no 30-day survivors at dose 50 mg/kg in exp5; assay type: functional
Mus musculus [11] = experiment: Median survival time of the untreated control groups, in which there are no 30-day survivors at dose 22 mg/kg in exp5; assay type: functional
[12] = Ratio of median survival times for non-survivors at dose 22 mg/kg in exp4
Mus musculus [13] = experiment: Change in weight by day 5, obtained by subtracting treated groups of animals minus control groups of animals at dose 50 mg/kg in exp4.; assay type: functional; how it was run: as §1
Mus musculus [14] = experiment: Median survival time of the treated control groups, in which there are no 30-day survivors at dose 33 mg/kg in exp2; assay type: functional
Mus musculus [15] = experiment: Median survival time of the untreated control groups, in which there are no 30-day survivors at dose 33 mg/kg in exp2; assay type: functional
Mus musculus [16] = experiment: Mortality by day 5 expressed as number of mice died to the total treated at dose 50 mg/kg in exp7; 0/6; assay type: ADME, organism-based; design: dose 50 mg/kg; conditions: in vivo
Mus musculus [17] = experiment: Mortality by day 5 expressed as number of mice died to the total treated at dose 15 mg/kg in exp3; 0/5; assay type: ADME, organism-based; design: dose 15 mg/kg; conditions: in vivo
[18] = Ratio of number of 30-day survivors to the total treated mice at dose 50 mg/kg in exp8; 4/6; assay type: functional
Mus musculus [19] = experiment: Mortality by day 5 expressed as number of mice died to the total treated at dose 200 mg/kg in exp1; 5/6; assay type: ADME, organism-based; design: dose 200 mg/kg; conditions: in vivo
Mus musculus [20] = experiment: Median survival time of the untreated control groups, in which there are no 30-day survivors at dose 33 mg/kg in exp3; assay type: functional
Mus musculus [21] = experiment: Change in weight by day 5, obtained by subtracting treated groups of animals minus control groups of animals at dose 75 mg/kg in exp2.; assay type: functional; how it was run: as §1
Mus musculus [22] = experiment: Mortality by day 5 expressed as number of mice died to the total treated at dose 33 mg/kg in exp7; 0/6; assay type: ADME, organism-based; design: dose 33 mg/kg; conditions: in vivo
Mus musculus [23] = experiment: Median survival time of the untreated control groups, in which there are no 30-day survivors at dose 15 mg/kg in exp3; assay type: functional
[24] = Ratio of median survival times for non-survivors at dose 200 mg/kg in exp1; t= toxic; assay type: ADME, organism-based; design: dose 200 mg/kg; conditions: in vivo; how it was run: as §2
Mus musculus [25] = experiment: Median survival time of the treated control groups, in which there are no 30-day survivors at dose 33 mg/kg in exp6; assay type: functional
Mus musculus [26] = experiment: Change in weight by day 5, obtained by subtracting treated groups of animals minus control groups of animals at dose 33 mg/kg in exp6; assay type: functional; how it was run: as §1
Mus musculus [27] = experiment: Median survival time of the untreated control groups, in which there are no 30-day survivors at dose 22 mg/kg in exp3; assay type: functional
Mus musculus [28] = experiment: Median survival time of the untreated control groups, in which there are no 30-day survivors at dose 150 mg/kg in exp2; assay type: functional
[29] = Ratio of median survival times for non-survivors at dose 22 mg/kg in exp3; assay type: functional; how it was run: as §2
[30] = Ratio of number of 30-day survivors to the total treated mice at dose 50 mg/kg in exp1; 4/6; assay type: functional
Mus musculus [31] = experiment: Median survival time of the treated control groups, in which there are no 30-day survivors at dose 22 mg/kg in exp5; assay type: functional
[32] = Number of 30-day survivors at dose 50 mg/kg in exp7*-one death on 6th day, one death on 27th day & four 30 day survivors; 4/6
Mus musculus [33] = experiment: Mortality by day 5 expressed as number of mice died to the total treated at dose 50 mg/kg in exp8; 0/6; assay type: ADME, organism-based; design: dose 50 mg/kg; conditions: in vivo
[34] = Ratio of number of 60-day survivors to the total treated mice at dose 50 mg/kg in exp4; 6/6; assay type: functional
Mus musculus [35] = experiment: Change in weight by day 5, obtained by subtracting treated groups of animals minus control groups of animals at dose 50 mg/kg in exp2.; assay type: functional; how it was run: as §1
Mus musculus [36] = experiment: Median survival time of the treated control groups, in which there are no 30-day survivors at dose 15 mg/kg in exp3; assay type: functional
Mus musculus [37] = experiment: Change in weight by day 5, obtained by subtracting treated groups of animals minus control groups of animals at dose 50 mg/kg in exp5; assay type: functional; how it was run: as §1
Mus musculus [38] = experiment: Median survival time of the untreated control groups, in which there are no 30-day survivors at dose 33 mg/kg in exp6; assay type: functional
Mus musculus [39] = experiment: Mortality by day 5 expressed as number of mice died to the total treated at dose 50 mg/kg in exp1; 0/5; assay type: ADME, organism-based; design: dose 50 mg/kg; conditions: in vivo
Mus musculus [40] = experiment: Median survival time of the untreated control groups, in which there are no 30-day survivors at dose 22 mg/kg in exp6; assay type: functional
Mus musculus [41] = experiment: Mortality by day 5 expressed as number of mice died to the total treated at dose 22 mg/kg in exp5; 0/6; assay type: ADME, organism-based; design: dose 22 mg/kg; conditions: in vivo
Mus musculus [42] = experiment: Median survival time of the treated control groups, in which there are no 30-day survivors at dose 22 mg/kg in exp6; assay type: functional
Mus musculus [43] = experiment: Change in weight by day 5, obtained by subtracting treated groups of animals minus control groups of animals at dose 33 mg/kg in exp7; assay type: functional; how it was run: as §1
Mus musculus [44] = experiment: Median survival time of the treated control groups, in which there are no 30-day survivors at dose 22 mg/kg in exp7; assay type: functional

## CS(=O)(=O)CS(=O)(=O)OCCCl
[1]
  Ratio: 168
[2]
  Ratio: 156
Mus musculus [3]
  Mortality: 2
Mus musculus [4]
  Median survival time: 11.2 days
[5]
  Ratio: 179
Mus musculus [6]
  Change in weight: -1.3
Mus musculus [7]
  Change in weight: -1.4
Mus musculus [8]
  Median survival time: 18.5
[9]
  Ratio: 144
Mus musculus [10]
  Median survival time: 27
Mus musculus [11]
  Median survival time: 12
[12]
  Ratio: 180
Mus musculus [13]
  Change in weight: -3
Mus musculus [14]
  Median survival time: 23.5
Mus musculus [15]
  Median survival time: 11.2
Mus musculus [16]
  Mortality: 0
Mus musculus [17]
  Mortality: 0
[18]
  Ratio: 4
Mus musculus [19]
  Mortality: 5
Mus musculus [20]
  Median survival time: 11.1
Mus musculus [21]
  Change in weight: -4.2
Mus musculus [22]
  Mortality: 0
Mus musculus [23]
  Median survival time: 11.1
[24]
  Ratio: Toxic
Mus musculus [25]
  Median survival time: 23.3
Mus musculus [26]
  Change in weight: -2.1
Mus musculus [27]
  Median survival time: 11.1
Mus musculus [28]
  Median survival time: 11.2
[29]
  Ratio: 166
[30]
  Ratio: 4
Mus musculus [31]
  Median survival time: 19.4
[32]
  30-day survivors: 4
Mus musculus [33]
  Mortality: 0
[34]
  Ratio: 6
Mus musculus [35]
  Change in weight: -3.4
Mus musculus [36]
  Median survival time: 16
Mus musculus [37]
  Change in weight: -2.2
Mus musculus [38]
  Median survival time: 13
Mus musculus [39]
  Mortality: 0
Mus musculus [40]
  Median survival time: 13
Mus musculus [41]
  Mortality: 0
Mus musculus [42]
  Median survival time: 20.8
Mus musculus [43]
  Change in weight: -2.4
Mus musculus [44]
  Median survival time: 18
